An excerpt weighted towards active compounds, which were near 6% of everything screened.
PTK2B oligo ant = Pyk2 (human) oligomerization antagonism; actives 0.83% (n = 99,000); z-score (the deposit names both 25 µM and 10 µM); Q14289; AID 1347419; Q293 cells, Pyk2 FERM NanoBiT luminescence; stronger effect = lower value;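 active means Z-score of -3 or lower, scaled per plate to the spread of control and sample wells; inactive means z-score above -3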;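 further: negative z-score means lost luminescence so less FERM oligomerization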
Jurkat viability = cytotoxicity toward Jurkat cells. Jurkat E6.1 viability, ATP luminescence, 48 h. actives 1.2% (n = 56,000). AID 463. inhibition, % at 4 µM;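 active means inhibition above the mean inhibition of all tested compounds plus 3 SD, cut at about 28% in these data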
Lung fibro prol = blocks proliferation of human lung fibroblasts. LL 47 human lung fibroblast viability, ATP luminescence; stronger effect = lower value. viability, % at 10 µM. actives 1.1% (n = 85,000). AID 719;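 active means viability at or below 50% in the single dose screen; inactive means viability above 50%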;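 further: compound exposure lasted 72 h before the ATP readout; 100% = median luminescence of untreated cell-only wells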
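test system = LL 47 human lung fibroblasts | amount = 1,150 fibroblasts seeded per well | medium = 15% FBS in IMEM | times = overnight cell rest, 72 h compound treatment at 37 °C | measured by = CellTiter-Glo luminescence measuring cellular ATP | read-out = viability percentage against median untreated-cell control | benchmarks = cell-only wells, no compound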
HUVEC prolif 384 = blocks proliferation of human endothelial cells | viability, % at 10 µM (by protocol) | HUVEC proliferation, CellTiter-Glo luminescence, 72 h; stronger effect = lower value | actives 1.1% (n = 86,000);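 active means viability at or below 30%; inactive means viability above 30%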;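 further: 100% = median luminescence of DMSO-only cell control wells on each plate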
F-actin modifier = alters cytoskeleton assembly in HUVEC cells | HUVEC TNFa F-actin phalloidin imaging, high content | inhibition, % at 2 µM | actives 0.18% (n = 91,000);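 active means inhibition above the batch mean plus 3 SD and confirmed as a hit by visual image inspection, cut at about 30% in these data, passing the limit was not always enough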
H69AR inhibit = growth inhibitors of human H69AR lung tumor cells. H69AR lung tumor viability, ATP luminescence, 72 h; stronger effect = lower value. viability, % at 10 µM. actives 6% (n = 85,000). AID 598;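 active means viability at or below 40%; inactive means viability above 40%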;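 further: multidrug resistant small cell line overexpressing MRP-1 efflux transporter; 100% = mean luminescence of untreated control wells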
Active calls of the source: *; nt = no result given.

SMILES	PTK2B oligo ant	Jurkat viability	Lung fibro prol	HUVEC prolif 384	F-actin modifier	H69AR inhibit
O=C(CSc1nnc(-c2cccnc2)n1-c1ccccc1)Nc1ccc2c(c1)OCO2	1.63	-1.8	87.0	96.4	-6.2	34.9*
C1CCC(c2nn3c(-c4n[nH]c5c4CCC5)nnc3s2)CC1	-0.48	5.6	92.4	92.4	-17.0	57.7
CC1Cc2ccccc2N1C(=O)C1CCCN(S(=O)(=O)c2cccc3cccnc23)C1 (centres undefined)	nt	6.8	82.2	80.2	nt	36.7*
CC1(C)C(=O)OC(c2ccccc2)C2(CCCC2)C1=O (centres undefined)	-0.33	nt	98.2	101.7	0.7	99.4
CCOC(=O)NC1(NC(C)C)Oc2ccccc2O1	-1.01	nt	93.0	69.0	8.4	36.1*
COc1ccc(NC(=O)CSc2n[nH]c(N)n2)c([N+](=O)[O-])c1	0.45	nt	nt	nt	-6.3	nt
CCN(CC)Cc1c(O)ccc2c([N+](=O)[O-])c(C)n(-c3ccc(OC)cc3)c12	-1.39	nt	93.2	64.3	-11.1	38.6*
CCc1ccc2[nH]c(=O)c(CN(Cc3nnnn3C3CCCC3)C3CCCCC3)cc2c1	-0.8	2.4	nt	70.8	nt	11.9*
O=C(Nc1ccc2c(c1)OCO2)C1CCN(Cc2cnn(-c3ccccc3)c2-n2cccc2)CC1	-0.54	nt	101.4	84.2	-7.0	91.8
CCOc1ccc(C2C(C(=O)c3cccs3)=C(O)C(=O)N2CCCn2ccnc2)cc1 (centres undefined)	nt	nt	104.3	98.1	11.5	107.6
COCCN1C(=O)c2ccccc2C(C(=O)NCCCN2CCCC2=O)C1c1c[nH]c2ccccc12 (centres undefined)	0.41	1.0	88.2	92.0	nt	95.8
COc1cccc(/C=C/C(=O)c2ccc[nH]2)c1	-0.28	nt	77.3	76.1	nt	19.0*
COc1ccccc1-c1nnc2sc(-c3ccc(N(C)C)cc3)nn12	-3.39*	99.2*	nt	nt	nt	nt
CCOC(=O)C(NC(=O)c1ccccc1)(Nc1nnc(C)s1)C(F)(F)F (centres undefined)	0.2	nt	100.6	89.2	-4.7	87.6
Cc1ccccc1S(=O)(=O)c1c(C)cc(-c2ccccc2)[nH]c1=O	-0.27	nt	nt	nt	27.0	nt
CCC1=Nc2cc(C(=O)NCCCOC)ccc2Sc2ccccc21	-0.74	nt	58.3	45.6	-21.5	32.4*
CCOc1ccc(C(=O)CCc2nc3ccccc3s2)cc1	-3.3*	nt	nt	nt	10.1	nt
COc1ccc(OC)c(C2CC(=O)c3c([nH]c(C(=O)OCC4CCCO4)c3C)C2)c1 (centres undefined)	nt	4.2	nt	nt	-6.8	nt
CC(=O)c1c(C)n(CCO)c2ccc(O)cc12	0.75	nt	99.2	93.3	6.1	89.6
Cc1nn(-c2ccccc2)c2sc(C(=O)C(C#N)c3ccccn3)cc12 (centres undefined)	nt	-5.5	100.2	106.9	nt	90.2
O=C1c2ccccc2C(=O)N1SC1CCCCC1	0.5	-3.5	62.5	76.2	27.6	0.6*
O=C(O)CN(Cc1ccccc1)S(=O)(=O)c1ccc(F)cc1	1.17	-3.9	103.3	101.8	19.1	92.7
CCN1C2=NCCCN2c2cc(C)c(C)cc21	0.41	2.4	nt	nt	1.4	nt
CC1=Nc2ccccc2/C1=C\c1nc(-c2ccc(C(F)(F)F)cc2)oc1O	-2.33	nt	93.5	76.3	4.7	84.3
C=CCn1c(SCc2nc3ccccc3c(=O)[nH]2)nc2ccccc2c1=O	-0.68	nt	85.5	73.5	4.2	5.6*
SMILES	PTK2B oligo ant	Jurkat viability	Lung fibro prol	HUVEC prolif 384	F-actin modifier	H69AR inhibit
Cc1ccc(OCC(=O)Nc2oc(-c3ccccc3)c(-c3ccccc3)c2C#N)cc1	-1.31	nt	97.9	75.0	-0.8	28.4*
COC(=O)C1=C(N)N(c2ccccc2C(F)(F)F)C2=C(C(=O)CCC2)C1c1ccc2c(c1)OCO2 (centres undefined)	-4.31*	nt	93.4	88.7	15.1	92.9
CCCCn1c(SCC(=O)NC(C)CC)nc2ccc(N3CCOCC3)cc2c1=O (centres undefined)	-0.09	nt	nt	nt	-64.1	nt
COc1ccccc1/C=N/NC(=Nc1ccc(C)cc1)c1nc2ccccc2s1	nt	nt	77.0	86.4	20.1	44.4
Fc1ccc(-c2nnc3ccc(N4CCc5ccccc5C4)nn23)cc1	nt	3.0	93.9	71.7	7.3	42.2
COC(=O)c1ccc(CSc2nc(N3CCOCC3)c3c(c2C#N)CC(C)(C)OC3)o1	-2.66	nt	104.0	92.8	21.3	31.8*
CCOC(=O)C1=C(SCC)c2cc3c(n2C1=O)CCCC3	-1.22	nt	90.8	72.5	30.4*	58.3
Cc1ccc(C(=O)CC2(O)C(=O)N(Cc3ccc4c(c3)OCO4)c3ccccc32)cc1 (centres undefined)	0.2	-2.1	98.8	96.7	26.0	43.8
CCC(C)(C)C1CCc2c(sc(NC(=O)c3ccoc3C)c2C(N)=O)C1 (centres undefined)	0.47	nt	89.2	63.4	-5.0	13.6*
CCCN(CCC)C(=O)C1CCN(c2cc(C)nc3c(-c4ccc(OC)c(OC)c4)c(C)nn23)CC1	nt	5.0	94.9	94.3	14.7	34.2*
Cc1ccc(-c2nnc3sc(-c4ccncc4)nn23)cc1	0.38	-4.3	99.6	86.6	10.4	82.4
O=C(O)C1C2C=CC(O2)C1C(=O)Nc1ccc(S(=O)(=O)Nc2ccccc2)cc1 (centres undefined)	-0.01	-4.8	108.2	92.1	38.4*	95.6
CN(CCNC(=O)c1cc2c(=O)n(C)c3ccccc3c2n1C)Cc1ccccc1	nt	-0.8	73.2	49.7	-5.1	37.4*
C=CCN=C(NC#N)SCC(=O)c1cccc(OC)c1	-1.32	-6.7	92.2	95.7	-7.3	34.7*
CCOC(=O)CCN(Cc1sccc1C)S(=O)(=O)c1ccc(F)cc1	-0.09	nt	96.4	99.4	-2.0	96.8
COc1ccc(-c2cc(C(F)F)n3ncc(C(=O)N4CCN5CCCC5C4)c3n2)cc1 (centres undefined)	0	nt	96.7	98.0	-14.7	37.9*

High-throughput results from PubChem.
